Measured values as given in ChEMBL document CHEMBL3576771, “Molecular determinants of biased agonism at the dopamine D₂ receptor” (J Med Chem, 2015).

Key:
[1] = target: D(1A) dopamine receptor (Homo sapiens, UniProt P21728); experiment: Displacement of [3H]SCH23390 from human dopamine D1 receptor transfected in HEK293 cells after 1 hr by scintillation counting analysis; assay type: cell-based
[2] = target: D(1B) dopamine receptor (Homo sapiens, UniProt P21918); experiment: Displacement of [3H]SCH23390 from human dopamine D5 receptor transfected in HEK293 cells after 1 hr by scintillation counting analysis; assay type: cell-based
Chain of D(1B) dopamine receptor (P21918 whole entry): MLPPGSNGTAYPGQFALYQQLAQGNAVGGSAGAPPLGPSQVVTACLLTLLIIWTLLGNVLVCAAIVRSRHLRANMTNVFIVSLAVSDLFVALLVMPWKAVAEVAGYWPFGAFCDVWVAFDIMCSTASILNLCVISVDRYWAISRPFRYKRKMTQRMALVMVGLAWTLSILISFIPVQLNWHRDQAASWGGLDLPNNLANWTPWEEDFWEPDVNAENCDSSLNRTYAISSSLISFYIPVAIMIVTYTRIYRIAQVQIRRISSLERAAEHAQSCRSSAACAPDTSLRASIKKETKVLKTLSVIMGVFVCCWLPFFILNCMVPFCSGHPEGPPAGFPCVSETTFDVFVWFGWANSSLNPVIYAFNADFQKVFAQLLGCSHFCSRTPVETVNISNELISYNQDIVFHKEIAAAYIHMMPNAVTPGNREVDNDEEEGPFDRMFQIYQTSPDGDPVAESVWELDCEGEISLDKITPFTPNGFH

[3] = target: T1, D(2) dopamine receptor (Homo sapiens, UniProt P14416); experiment: Displacement of [3H]spiperone from human dopamine D2L receptor transfected in CHO cells after 1 hr by scintillation counting analysis; assay type: cell-based
T1 sequence (P14416 whole entry): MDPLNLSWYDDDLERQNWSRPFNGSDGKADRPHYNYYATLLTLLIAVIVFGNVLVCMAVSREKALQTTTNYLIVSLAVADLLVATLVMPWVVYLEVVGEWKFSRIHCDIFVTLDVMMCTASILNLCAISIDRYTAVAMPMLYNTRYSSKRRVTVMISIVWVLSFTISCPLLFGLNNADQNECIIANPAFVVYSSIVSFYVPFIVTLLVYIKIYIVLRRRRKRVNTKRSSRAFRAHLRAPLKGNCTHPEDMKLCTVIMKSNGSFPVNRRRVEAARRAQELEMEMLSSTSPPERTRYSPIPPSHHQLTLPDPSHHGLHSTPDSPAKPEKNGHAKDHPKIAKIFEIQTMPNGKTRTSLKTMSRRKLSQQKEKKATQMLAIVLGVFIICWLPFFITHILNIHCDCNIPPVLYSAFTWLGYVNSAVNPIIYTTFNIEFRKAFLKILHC

[4] = target: T1, D(2) dopamine receptor; experiment: Displacement of [3H]spiperone from human dopamine D2S receptor transfected in CHO cells after 1 hr by scintillation counting analysis; assay type: cell-based
[5] = target: D(3) dopamine receptor (Homo sapiens, UniProt P35462); experiment: Displacement of [3H]spiperone from human dopamine D3 receptor transfected in CHO cells after 1 hr by scintillation counting analysis; assay type: cell-based
Chain of D(3) dopamine receptor (P35462 whole entry): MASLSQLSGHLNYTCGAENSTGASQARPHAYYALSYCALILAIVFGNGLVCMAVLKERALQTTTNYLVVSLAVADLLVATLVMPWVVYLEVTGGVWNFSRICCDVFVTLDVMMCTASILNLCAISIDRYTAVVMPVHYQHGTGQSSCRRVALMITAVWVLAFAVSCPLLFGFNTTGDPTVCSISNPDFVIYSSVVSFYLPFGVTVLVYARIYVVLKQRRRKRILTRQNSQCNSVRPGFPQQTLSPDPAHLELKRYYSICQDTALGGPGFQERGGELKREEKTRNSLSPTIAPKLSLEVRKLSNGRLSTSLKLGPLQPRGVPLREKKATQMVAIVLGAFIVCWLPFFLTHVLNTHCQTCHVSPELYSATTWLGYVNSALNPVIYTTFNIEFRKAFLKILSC

[6] = target: T2, D(4) dopamine receptor (Homo sapiens, UniProt P21917); experiment: Displacement of [3H]spiperone from human dopamine D4.4 receptor transfected in CHO cells after 1 hr by scintillation counting analysis; assay type: cell-based
T2 sequence (P21917 whole entry): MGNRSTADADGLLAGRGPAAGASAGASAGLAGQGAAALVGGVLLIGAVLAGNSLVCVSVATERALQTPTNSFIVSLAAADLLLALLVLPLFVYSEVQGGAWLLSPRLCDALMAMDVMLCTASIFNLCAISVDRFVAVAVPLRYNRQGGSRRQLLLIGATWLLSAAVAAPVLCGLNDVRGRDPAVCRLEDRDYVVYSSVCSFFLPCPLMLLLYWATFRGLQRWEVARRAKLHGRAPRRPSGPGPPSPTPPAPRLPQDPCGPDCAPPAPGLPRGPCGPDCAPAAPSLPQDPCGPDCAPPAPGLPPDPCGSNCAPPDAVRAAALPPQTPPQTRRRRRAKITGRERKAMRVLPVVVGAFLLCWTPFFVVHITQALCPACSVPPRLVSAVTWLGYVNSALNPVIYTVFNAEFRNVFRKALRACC

[7] = Displacement of [3H]WAY100635 from poricne cerebral cortex 5-HT1A receptor by scintillation counting analysis; assay type: tissue-based, Sus scrofa
[8] = target: 5-hydroxytryptamine receptor 2A (Homo sapiens, UniProt P28223); experiment: Displacement of [3H]ketanserin from human 5-HT2A receptor transfected in HEK293 cells by scintillation counting analysis; assay type: cell-based
Chain of 5-hydroxytryptamine receptor 2A (P28223 whole entry): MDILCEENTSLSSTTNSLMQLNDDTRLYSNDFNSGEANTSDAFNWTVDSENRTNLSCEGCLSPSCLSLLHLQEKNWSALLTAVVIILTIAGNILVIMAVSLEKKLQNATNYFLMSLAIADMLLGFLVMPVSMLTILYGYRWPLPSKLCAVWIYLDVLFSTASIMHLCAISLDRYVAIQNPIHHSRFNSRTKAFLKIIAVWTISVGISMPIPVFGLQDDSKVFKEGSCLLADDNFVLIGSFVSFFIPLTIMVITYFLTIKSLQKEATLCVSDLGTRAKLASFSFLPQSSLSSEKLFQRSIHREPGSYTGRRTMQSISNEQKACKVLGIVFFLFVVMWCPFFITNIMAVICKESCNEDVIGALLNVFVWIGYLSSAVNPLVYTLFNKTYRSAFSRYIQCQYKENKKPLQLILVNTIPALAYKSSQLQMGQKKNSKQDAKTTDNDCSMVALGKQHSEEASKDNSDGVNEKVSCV

[9] = Displacement of [3H]prazosin from poricne cerebral cortex alpha1 adrenergic receptor by scintillation counting analysis; assay type: tissue-based, Sus scrofa
[10] = target: T1, D(2) dopamine receptor; experiment: Intrinsic activity at human dopamine D2S receptor expressed in HEK293 cells co-transfected with Galpha0i assessed as [35S]GTPgammaS binding after 30 mins by [35S]GTPgammaS incorporation assay; assay type: functional, cell-based
[11] = target: T1, D(2) dopamine receptor; experiment: Intrinsic activity at human dopamine D2S receptor expressed in HEK293 cells co-transfected with Galpha0i assessed as [35S]GTPgammaS binding after 30 mins by [35S]GTPgammaS incorporation assay relative to quinpirole; assay type: functional, cell-based
Method in brief: (§1)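 HEK293 membranes cotransfected with D2L or D2S plus PTX-insensitive Gαo1; 30 μg/mL protein with compounds and 10 μM GDP preincubated 30 min, 37 °C; then 0.10 nM [35S]GTPγS for 30 min, 37 °C; GF/B filtration.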

[12] = target: T1, D(2) dopamine receptor; experiment: Intrinsic activity at human dopamine D2S receptor expressed in HEK293 cells co-transfected with Galphai2 assessed as [35S]GTPgammaS binding after 30 mins by [35S]GTPgammaS incorporation assay; assay type: functional, cell-based
[13] = target: T1, D(2) dopamine receptor; experiment: Intrinsic activity at human dopamine D2S receptor expressed in HEK293 cells co-transfected with Galphai2 assessed as [35S]GTPgammaS binding after 30 mins by [35S]GTPgammaS incorporation assay relative to quinpirole; assay type: functional, cell-based; settings: in the assay text read “after 75 mins” for “after 30 mins”
Method in brief: (§2)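 Membranes from HEK293 cells cotransfected with D2L or D2S and PTX-insensitive Gαi2; 30 μg/mL protein, 10 μM GDP and compounds preincubated 30 min at 37 °C, then 0.10 nM [35S]GTPγS added for 75 min at 37 °C; filtration.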

[14] = target: T1, D(2) dopamine receptor; experiment: Intrinsic activity at human dopamine D2L receptor expressed in HEK293 cells co-transfected with Galpha0i assessed as [35S]GTPgammaS binding after 30 mins by [35S]GTPgammaS incorporation assay; assay type: functional, cell-based
[15] = target: T1, D(2) dopamine receptor; experiment: Intrinsic activity at human dopamine D2L receptor expressed in HEK293 cells co-transfected with Galpha0i assessed as [35S]GTPgammaS binding after 30 mins by [35S]GTPgammaS incorporation assay relative to quinpirole; assay type: functional, cell-based; method in brief: as §1
[16] = target: T1, D(2) dopamine receptor; experiment: Intrinsic activity at human dopamine D2L receptor expressed in HEK293 cells co-transfected with Galphai2 assessed as [35S]GTPgammaS binding after 30 mins by [35S]GTPgammaS incorporation assay; assay type: functional, cell-based
[17] = target: T1, D(2) dopamine receptor; experiment: Intrinsic activity at human dopamine D2L receptor expressed in HEK293 cells co-transfected with Galphai2 assessed as [35S]GTPgammaS binding after 30 mins by [35S]GTPgammaS incorporation assay relative to quinpirole; assay type: functional, cell-based; settings: in the assay text read “after 75 mins” for “after 30 mins”; method in brief: as §2
[18] = target: T1, D(2) dopamine receptor; experiment: Agonist activity at ARMS2-PK2-tagged human dopamine D2S receptor expressed in HEK293 cells co-expressing (EA)-tagged beta arrestin fusion protein assessed as recruitment of beta-arrestin-2 after 5 hrs by chemiluminescence assay; assay type: cell-based
[19] = target: T1, D(2) dopamine receptor; experiment: Agonist activity at ARMS2-PK2-tagged human dopamine D2S receptor expressed in HEK293 cells co-expressing (EA)-tagged beta arrestin fusion protein assessed as recruitment of beta-arrestin-2 after 5 hrs by chemiluminescence assay relative to quinpirole; assay type: cell-based
Method in brief: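 Transient transfection of D2S (ProLink-tagged) into HEK293 cells stably expressing EA-tagged β-arrestin-2; 5000 cells seeded, 24 h.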

[20] = target: D(1A) dopamine receptor (Sus scrofa) (UniProt P50130); experiment: Displacement of [3H]SCH23390 from porcine dopamine D1 receptor in striatal membranes after 1 hr by scintillation counting analysis
Chain of D(1A) dopamine receptor (Sus scrofa) (P50130 whole entry, looked up): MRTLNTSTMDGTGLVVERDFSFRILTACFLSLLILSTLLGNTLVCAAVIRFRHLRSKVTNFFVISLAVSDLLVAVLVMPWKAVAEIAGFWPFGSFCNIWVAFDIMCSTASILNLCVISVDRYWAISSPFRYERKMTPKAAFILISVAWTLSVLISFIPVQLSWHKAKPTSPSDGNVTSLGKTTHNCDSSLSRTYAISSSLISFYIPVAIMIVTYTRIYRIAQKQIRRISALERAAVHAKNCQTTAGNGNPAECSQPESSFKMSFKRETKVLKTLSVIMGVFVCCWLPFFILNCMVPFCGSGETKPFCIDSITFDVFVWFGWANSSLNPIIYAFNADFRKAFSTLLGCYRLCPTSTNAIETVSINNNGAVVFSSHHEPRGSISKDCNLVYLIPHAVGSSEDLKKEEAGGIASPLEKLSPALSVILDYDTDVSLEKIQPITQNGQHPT

Chain of D(1A) dopamine receptor (P21728 whole entry): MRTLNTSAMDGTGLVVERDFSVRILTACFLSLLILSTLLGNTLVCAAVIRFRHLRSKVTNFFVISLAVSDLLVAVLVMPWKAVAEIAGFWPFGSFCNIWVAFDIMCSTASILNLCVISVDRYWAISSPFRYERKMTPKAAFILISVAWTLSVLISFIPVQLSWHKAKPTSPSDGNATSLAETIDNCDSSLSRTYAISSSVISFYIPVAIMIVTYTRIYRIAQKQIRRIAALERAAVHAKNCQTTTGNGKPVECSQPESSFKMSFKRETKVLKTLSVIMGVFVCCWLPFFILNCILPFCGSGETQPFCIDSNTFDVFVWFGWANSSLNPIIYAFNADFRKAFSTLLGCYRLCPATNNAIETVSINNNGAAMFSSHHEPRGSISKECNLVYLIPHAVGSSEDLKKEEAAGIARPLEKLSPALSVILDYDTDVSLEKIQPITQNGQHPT

Ki [1] [µM] | Ki [2] [µM] | Ki [3] [nM] | Ki [4] [nM] | Ki [5] [nM] | Ki [6] [nM] | Ki [7] [nM] | Ki [8] [µM] | Ki [9] [nM] | EC50 [10] [nM] | Emax [11] [%] | EC50 [12] [nM] | Emax [13] [%] | EC50 [14] [nM] | Emax [15] [%] | EC50 [16] [nM] | Emax [17] [%] | EC50 [18] [nM] | Emax [19] [%] | Ki [20] [µM] | Compound
2.9 | 0.7 | 0.47 | 0.54 | 0.21 | 9.4 | 22 | 0.71 | 85 | 2.1 | 110 | 4 | 97 | 3.1 | 90 | 2.9 | 99 | 1.4 | 94 |  | CCCCn1cc(CCCOc2ccc(C(=O)NCCCCN(CCC)[C@H]3CCc4c(O)cccc4C3)cc2OC)nn1
23 | 21 | 18 | 30 | 1.2 | 290 | 200 | 1 | 480 | 830 | 27 |  | < 5 | 530 | 36 |  | < 5 | 30 | 56 |  | CCCCn1cc(CCCOc2ccc(C(=O)NCCCCN(CCC)[C@@H]3CCc4c(O)cccc4C3)cc2OC)nn1
3.9 | 48 | 4.9 | 10 | 2.2 | 180 | 810 | 14 | 860 | 410 | 108 | 2900 | 89 | 90 | 88 | 1900 | 84 | 480 | 101 |  | C#CC1=CC[C@H](N(CCC)CCCCNC(=O)c2ccc(OCCCc3cn(CCCC)nn3)c(OC)c2)CO1
4.6 | 25 | 24 | 53 | 1.6 | 800 | 2800 | 3.6 | 2400 | 980 | 87 | 1700 | 85 | 3800 | 82 | 7300 | 84 | 140 | 86 |  | CCCCn1cc(CCCOc2ccc(C(=O)NCCCCN(CCC)CCc3ccc(O)c4[nH]c(=O)ccc34)cc2OC)nn1
2.6 | 24 | 1.6 | 2.9 | 0.63 | 30 | 130 | 8 | 1000 | 110 | 92 | 660 | 94 | 52 | 99 | 28 | 61 | 380 | 88 |  | C#CC1=CC[C@@H](N(CCC)CCCCNC(=O)c2ccc(OCCCc3cn(CCCC)nn3)c(OC)c2)CO1
 |  |  |  |  | 30 | 160 | 9 | 620 |  | 104 |  | 100 |  | 92 |  |  |  | 93 | 13 | C#CC1=CC[C@@H](N(CCC)CCCCNC(=O)c2ccc(-c3ccccc3)cc2)CC1
 |  |  |  |  | 60 | 110 | 28 | 1800 |  | 100 |  |  |  |  |  | 73 |  | 93 | 18 | C#CC1=CC[C@H](N(CCC)CCCCNC(=O)c2ccc(-c3ccccc3)cc2)CC1
